Data taken from ChEMBL document CHEMBL1909519, “L-Proline anchored multicomponent synthesis of novel pyrido[2,3-a]carbazoles; investigation of in vitro antimicrobial, antioxidant, cytotoxicity and structure activity relationship studies” (Eur J Med Chem, 2011).
Values after ≈ are worked out from the molar mass of the structure shown.

Key:
[1] = system: Aspergillus niger; test: Antifungal activity against Aspergillus niger at 25 ug/ml after 48 hrs by agar disk diffusion assay; format: functional; conditions: read-out: DIZ
Procedure, shortened: (§1)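 Fungal isolates (PSG Hospital, Coimbatore) grown on Sabouraud dextrose agar; agar well diffusion with compounds in DMSO at 0 (control), 25, 50, 75, 100. DMSO negative control, fluconazole ([…]) positive control. Plates held 28 ± 2 °C for 48 h; zone of inhibition diameter recorded in mm.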

[2] = system: Aspergillus niger; test: Antifungal activity against Aspergillus niger after 48 hrs by agar disk diffusion assay; format: functional; procedure, shortened: as §1
[3] = Cytotoxicity against human SK-MEL-12 cells up to 50 ug/ml after 48 hrs by SRB assay; format: functional, cell-based
Procedure, shortened: (§2)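 Cells in RPMI-1640 with 10% heat-inactivated FBS, 1 mM NaHCO3, 2 mM L-glutamine, 37 °C, 5% CO2; seeded (B16F10 5 × 10⁴ cells/mL, others 1 × 10⁵ cells/mL), 24 h, then compounds in DMSO at 1.56–50 for 48 h, triplicate wells. TCA fixation, SRB staining 30 min, tris extraction, OD 520 nm; IC50 by linear regression, mean ± SD of three independent experiments; cisplatin positive control.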

[4] = system: B16-F10; test: Cytotoxicity against mouse B16F10 cells up to 50 ug/ml after 48 hrs by SRB assay; format: functional, cell-based; procedure, shortened: as §2
[5] = system: SK-OV-3; test: Cytotoxicity against human SKOV3 cells up to 50 ug/ml after 48 hrs by SRB assay; format: functional, cell-based; procedure, shortened: as §2
[6] = system: Candida albicans; test: Antifungal activity against Candida albicans at 25 ug/ml after 48 hrs by agar disk diffusion assay; format: functional; conditions: read-out: DIZ; procedure, shortened: as §1
[7] = system: Candida albicans; test: Antifungal activity against Candida albicans after 48 hrs by agar disk diffusion assay; format: functional; procedure, shortened: as §1
[8] = system: Escherichia coli; test: Antibacterial activity against Escherichia coli at 25 ug/ml after 24 hrs by agar disk diffusion assay; format: functional; conditions: read-out: DIZ
Procedure, shortened: (§3)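 Gram-negative clinical isolates (PSG Hospital, Coimbatore) tested by agar well diffusion on nutrient agar. Compounds dissolved in DMSO at 0 (control), 25, 50, 75, 100; DMSO was the negative control and ciprofloxacin ([…]) the positive control. Incubation 37 ± 2 °C for 24 h, then inhibition zone diameter measured in mm.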

[9] = system: Staphylococcus aureus; test: Antibacterial activity against Staphylococcus aureus after 24 hrs by agar disk diffusion assay; format: functional
Procedure, shortened: (§4)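 Agar well diffusion on nutrient agar against Gram-positive clinical isolates (PSG Hospital, Coimbatore). Compounds in DMSO tested at 0 (control), 25, 50, 75, 100; DMSO as solvent and negative control; ciprofloxacin ([…]) as positive control. Plates incubated 37 ± 2 °C, 24 h; zone of inhibition diameter read in mm.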

[10] = system: Staphylococcus aureus; test: Antibacterial activity against Staphylococcus aureus at 25 ug/ml after 24 hrs by agar disk diffusion assay; format: functional; conditions: read-out: DIZ; procedure, shortened: as §4
[11] = system: Klebsiella pneumoniae; test: Antibacterial activity against Klebsiella pneumoniae at 25 ug/ml after 24 hrs by agar disk diffusion assay; format: functional; conditions: read-out: DIZ; procedure, shortened: as §3
[12] = system: Enterococcus faecalis; test: Antibacterial activity against Enterococcus faecalis after 24 hrs by agar disk diffusion assay; format: functional; procedure, shortened: as §4
[13] = system: Radical scavenging activity; test: Antioxidant activity assessed as DPPH radical scavenging activity after 30 mins by micro plate reader; format: functional
Procedure, shortened: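 DPPH assay: various compound concentrations brought to volume with ethanol, mixed with 0.1 mM ethanolic DPPH alongside vitamin C standard; shaken 30 min at 24 °C, absorbance read at 517 nm; concentration giving 50% decrease determined.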

[14] = system: Enterococcus faecalis; test: Antibacterial activity against Enterococcus faecalis at 25 ug/ml after 24 hrs by agar disk diffusion assay; format: functional; conditions: read-out: DIZ; procedure, shortened: as §4
[15] = system: Klebsiella pneumoniae; test: Antibacterial activity against Klebsiella pneumoniae after 24 hrs by agar disk diffusion assay; format: functional; procedure, shortened: as §3
[16] = system: A549; test: Cytotoxicity against human A549 cells up to 50 ug/ml after 48 hrs by SRB assay; format: functional, cell-based; procedure, shortened: as §2
[17] = system: Escherichia coli; test: Antibacterial activity against Escherichia coli after 24 hrs by agar disk diffusion assay; format: functional; procedure, shortened: as §3
[18] = system: HCT-15; test: Cytotoxicity against human HCT15 cells up to 50 ug/ml after 48 hrs by SRB assay; format: functional, cell-based; procedure, shortened: as §2
[19] = system: SK-OV-3; test: Cytotoxicity against human SKOV3 cells after 48 hrs by SRB assay; format: functional, cell-based; conditions: SK-OV-3, 48 h; procedure, shortened: as §2
[20] = system: HCT-15; test: Cytotoxicity against human HCT15 cells after 48 hrs by SRB assay; format: functional, cell-based; conditions: HCT-15, 48 h; procedure, shortened: as §2
[21] = system: A549; test: Ratio of cisplatin IC50 to compound IC50 for human A549 cells; format: functional
[22] = organism: Homo sapiens; test: Ratio of cisplatin IC50 to compound IC50 for human SK-MEL-12; format: functional
[23] = system: A549; test: Cytotoxicity against human A549 cells after 48 hrs by SRB assay; format: functional, cell-based; conditions: A549, 48 h; procedure, shortened: as §2
[24] = system: HCT-15; test: Ratio of cisplatin IC50 to compound IC50 for human HCT15 cells; format: functional
[25] = system: B16-F10; test: Cytotoxicity against mouse B16F10 cells after 48 hrs by SRB assay; format: functional, cell-based; conditions: B16-F10, 48 h; procedure, shortened: as §2
[26] = Cytotoxicity against human SK-MEL-12 cells after 48 hrs by SRB assay; format: functional, cell-based; procedure, shortened: as §2
[27] = system: Candida albicans; test: Antifungal activity against Candida albicans at 100 ug/ml after 48 hrs by agar disk diffusion assay; format: functional; conditions: read-out: DIZ; procedure, shortened: as §1
[28] = system: Aspergillus niger; test: Antifungal activity against Aspergillus niger at 100 ug/ml after 48 hrs by agar disk diffusion assay; format: functional; conditions: read-out: DIZ; procedure, shortened: as §1
[29] = system: Klebsiella pneumoniae; test: Antibacterial activity against Klebsiella pneumoniae at 100 ug/ml after 24 hrs by agar disk diffusion assay; format: functional; conditions: read-out: DIZ; procedure, shortened: as §3
[30] = system: Escherichia coli; test: Antibacterial activity against Escherichia coli at 100 ug/ml after 24 hrs by agar disk diffusion assay; format: functional; conditions: read-out: DIZ; procedure, shortened: as §3
[31] = system: Enterococcus faecalis; test: Antibacterial activity against Enterococcus faecalis at 100 ug/ml after 24 hrs by agar disk diffusion assay; format: functional; conditions: read-out: DIZ; procedure, shortened: as §4
[32] = system: Staphylococcus aureus; test: Antibacterial activity against Staphylococcus aureus at 100 ug/ml after 24 hrs by agar disk diffusion assay; format: functional; conditions: read-out: DIZ; procedure, shortened: as §4

MIC [2] | MIC [7] | MIC [9] | MIC [12] | IC50 [13] | MIC [15] | MIC [17] | SMILES | zone of inhibition at 25 µg/mL [1] | IC50 [3] | IC50 [5] | zone of inhibition at 25 µg/mL [6] | zone of inhibition at 25 µg/mL [8] | zone of inhibition at 25 µg/mL [10] | zone of inhibition at 25 µg/mL [11] | zone of inhibition at 25 µg/mL [14] | IC50 [20] | IC50 [23] | IC50 [25] | other results
> 100 mg/L | > 100 mg/L | 25 mg/L (≈ 52.5 µM) | 25 mg/L (≈ 52.5 µM) | 214.77 mg/L (≈ 451 µM) | 25 mg/L (≈ 52.5 µM) | 25 mg/L (≈ 52.5 µM) | CCOC(=O)c1c(N)nc2c(c1-c1ccc(Br)cc1)CCc1c-2[nH]c2ccc(C)cc12 | 5 mm | Not Active | Not Active | 7 mm | 21 mm | 23 mm | 25 mm | 22 mm |  |  |  | IC50 [4]: Not Active; IC50 [16]: Not Active; IC50 [18]: Not Active
> 100 mg/L | > 100 mg/L | 25 mg/L (≈ 57.4 µM) | 25 mg/L (≈ 57.4 µM) | 163.07 mg/L (≈ 374 µM) | 25 mg/L (≈ 57.4 µM) | 25 mg/L (≈ 57.4 µM) | Cc1ccc2[nH]c3c(c2c1)CCc1c-3nc(N)c(C#N)c1-c1cc2ccccc2nc1Cl | 6 mm |  |  | 10 mm | 23 mm | 25 mm | 25 mm | 24 mm | 4.43 mg/L (≈ 10.2 µM) | 3.72 mg/L (≈ 8.53 µM) | 5.89 mg/L (≈ 13.5 µM) | IC50 [19]: 21.9 mg/L (≈ 50.3 µM); Ratio IC50 [21]: 1.51; Ratio IC50 [22]: 2.32; Ratio IC50 [24]: 1.79; IC50 [26]: 4.48 mg/L (≈ 10.3 µM)
> 100 mg/L | > 100 mg/L | 100 mg/L (≈ 285 µM) | 100 mg/L (≈ 285 µM) | 205.5 mg/L (≈ 586 µM) | 100 mg/L (≈ 285 µM) | 100 mg/L (≈ 285 µM) | Cc1ccc2[nH]c3c(c2c1)CCc1c-3nc(N)c(C#N)c1-c1ccccc1 |  | Not Active | Not Active |  |  |  |  |  | 44.9 mg/L (≈ 128 µM) | 49.2 mg/L (≈ 141 µM) | 47.6 mg/L (≈ 136 µM) | zone of inhibition at 100 µg/mL [27]: 3 mm; zone of inhibition at 100 µg/mL [28]: 4 mm; zone of inhibition at 100 µg/mL [29]: 15 mm; zone of inhibition at 100 µg/mL [30]: 16 mm; zone of inhibition at 100 µg/mL [31]: 14 mm; zone of inhibition at 100 µg/mL [32]: 12 mm
